pIC50: −log10 of the molar value. The source made the active and inactive calls. The calls are words filed in the database; no cut-off is given here.
Legend:
[1] = Anticancer activity against human Molt4/C8 cells after 72 hrs; assay type: functional, cell-based; settings: MOLT-4, 72 h
Mus musculus [2] = assay: Neurotoxicity in mouse at 30 to 300 mg/kg, ip after 0.5 hrs by rotarod method; assay type: toxicity, organism-based; design: dose 30-300 mg/kg, route intraperitoneal; settings: in vivo
Summary of the method: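 Mice given 30, 100 and 300 mg/kg by intraperitoneal injection; animals scored for mortality and neurotoxicity at 0.5 and 4 h after dosing.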

CCRF-CEM [3] = assay: Anticancer activity against human CEM cells after 72 hrs; assay type: functional, cell-based
L1210 [4] = assay: Anticancer activity against mouse L1210 cells after 48 hrs; assay type: functional, cell-based; settings: L1210, 48 h
Mus musculus [5] = assay: Toxicity in mouse assessed as mortality at 30 to 300 mg/kg, ip after 0.5 to 4 hrs; assay type: organism-based; design: dose 30-300 mg/kg, route intraperitoneal; settings: in vivo
Summary of the method: (§1)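 Mice dosed intraperitoneally at 30, 100 and 300 mg/kg; animals observed for deaths and neurological deficit at 0.5 and 4 h after injection.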

HSC-2 [6] = assay: Cytotoxicity against human HSC2 cells after 48 hrs; assay type: functional; settings: HSC-2, 48 h
HL-60 [7] = assay: Anticancer activity against human HL60 cells; assay type: functional, cell-based
L1210 [8] = assay: Ratio of melphalan IC50 to compound IC50 for mouse L1210 cells; assay type: functional
MOLT-4 = assay: Ratio of melphalan IC50 to compound IC50 for human Molt4/C8 cells; assay type: functional
K562 = assay: Anticancer activity against human K562 cells; assay type: functional, cell-based
Mus musculus [9] = assay: Neurotoxicity in mouse at 30 to 300 mg/kg, ip after 0.5 to 4 hrs by rotarod method; assay type: toxicity, organism-based; design: dose 30-300 mg/kg, route intraperitoneal; settings: in vivo; summary of the method: as §1
[10] = Cytotoxicity against human HGF cells after 48 hrs; assay type: cell-based
KM12 = assay: Anticancer activity against human KM12 cells; assay type: functional, cell-based
HCT-15 = assay: Anticancer activity against human HCT15 cells; assay type: functional, cell-based
HSC-4 [11] = assay: Selectivity index, ratio of average CC50 for normal human cell line to CC50 for human HSC4 cells
HT-29 = assay: Anticancer activity against human HT-29 cells; assay type: functional, cell-based
HSC-2 [12] = assay: Selectivity index, ratio of average CC50 for normal human cell line to CC50 for human HSC2 cells
HL-60 [13] = assay: Cytotoxicity against human HL60 cells after 48 hrs; assay type: functional; settings: HL-60, 48 h
RPMI-8226 = assay: Anticancer activity against human RPMI8226 cells; assay type: functional, cell-based
[14] = Cytotoxicity against human HPC cells after 48 hrs; assay type: cell-based
HCT-116 = assay: Anticancer activity against human HCT116 cells; assay type: functional, cell-based
COLO 205 = assay: Anticancer activity against human COLO205 cells; assay type: functional, cell-based
HSC-4 [15] = assay: Cytotoxicity against human HSC4 cells after 48 hrs; assay type: functional; settings: HSC-4, 48 h
HSC-3 [16] = assay: Selectivity index, ratio of average CC50 for normal human cell line to CC50 for human HSC3 cells
[17] = Cytotoxicity against human HPLF cells after 48 hrs; assay type: cell-based
HL-60 [18] = assay: Selectivity index, ratio of average CC50 for normal human cell line to CC50 for human HL-60 cells
HSC-3 [19] = assay: Cytotoxicity against human HSC3 cells after 48 hrs; assay type: functional; settings: HSC-3, 48 h
CCRF-CEM [20] = assay: Ratio of melphalan IC50 to compound IC50 for human CEM cells; assay type: functional
HCC 2998 = assay: Anticancer activity against human HCC2998 cells; assay type: functional, cell-based
CCRF-CEM [21] = assay: Anticancer activity against human CCRF-CEM cells; assay type: functional, cell-based
SW-620 = assay: Anticancer activity against human SW620 cells; assay type: functional, cell-based
HL-60 [22] = assay: Induction of mitochondrial pathway-dependent apoptosis in human HL60 cells assessed as DNA fragmentation at 0.5 to 8 uM after 6 hrs by agarose gel electrophoresis; assay type: functional, cell-based
Summary of the method: (§2)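 Cells exposed 6 h to a range of concentrations; a UV-irradiated comparison was given 1 min of UV. Treated and control cells were then held 3 h in regular culture medium, after which DNA was extracted and run on 2% agarose gel electrophoresis.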

HSC-2 [23] = assay: Induction of mitochondrial pathway-dependent apoptosis in human HSC2 cells assessed as caspase 3 activation at 1 to 3 uM; assay type: functional, cell-based
Summary of the method: (§3)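 Caspase-3 activity measured in lysates of treated HL-60 and HSC-2 cells: 100 μg protein per assay, incubated 2 h with the substrate. Mean ± SD of three experiments.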

HSC-2 [24] = assay: Induction of mitochondrial pathway-dependent apoptosis in human HSC2 cells assessed as DNA fragmentation at 0.5 to 8 uM after 6 hrs by agarose gel electrophoresis; assay type: functional, cell-based; summary of the method: as §2
HL-60 [25] = assay: Induction of mitochondrial pathway-dependent apoptosis in human HL60 cells assessed as caspase 3 activation at 1 to 3 uM; assay type: functional, cell-based; summary of the method: as §3

| SMILES | pIC50 [1] | pIC50 (CCRF-CEM [3]) | pIC50 (L1210 [4]) | Activity (Mus musculus [5]) | CC50 (HSC-2 [6]) [nM] | pIC50 (HL-60 [7]) | Ratio IC50 (MOLT-4) | pIC50 (K562) | Activity (Mus musculus [9]) | CC50 at 48 h [10] [nM] | pIC50 (KM12) | pIC50 (HCT-15) | Ratio (HSC-4 [11]) | pIC50 (HT-29) | Ratio (HSC-2 [12]) | pIC50 (HCT-116) | pIC50 (COLO 205) | pIC50 (HCC 2998) | pIC50 (CCRF-CEM [21]) | pIC50 (SW-620) | also measured |
| --- | --- | --- | --- | --- | --- | --- | --- | --- | --- | --- | --- | --- | --- | --- | --- | --- | --- | --- | --- | --- | --- |
| Cc1ccc(/C=C2\CN(C(=O)CCSCCS(=O)(=O)O)C/C(=C\c3ccc(C)cc3)C2=O)cc1 | 4.10 | 3.71 | 3.70 | Non-toxic | – | – | – | – | – | – | – | – | – | – | – | – | – | – | – | – | Activity (Mus musculus [2]): Toxic |
| COc1ccc(/C=C2\CN(C(=O)CCSCCO)C/C(=C\c3ccc(OC)cc3)C2=O)cc1 | 5.78 | 5.45 | 4.71 | Non-toxic | 2410 | 5.77 | 2 | 5.54 | Non-toxic | 17000 | 5.70 | 5.66 | 6.5 | 5.62 | 6.5 | 5.82 | 5.60 | 5.70 | 6.33 | 5.67 | Ratio IC50 (L1210 [8]): 6.6; CC50 (HL-60 [13]): 3200 nM; pIC50 (RPMI-8226): 6.48; CC50 at 48 h [14]: 14000 nM; CC50 (HSC-4 [15]): 2400 nM; Ratio (HSC-3 [16]): 4.8; CC50 at 48 h [17]: 16000 nM; Ratio (HL-60 [18]): 4.9; CC50 (HSC-3 [19]): 3300 nM; Ratio IC50 (CCRF-CEM [20]): 6.6 |
| O=C1/C(=C/c2ccc(Cl)cc2)CN(C(=O)CCSCCS(=O)(=O)O)C/C1=C\c1ccc(Cl)cc1 | 4.45 | 4.38 | 4.00 | Non-toxic | – | 4.59 | – | 4.55 | Non-toxic | – | 4.60 | 4.52 | – | 4.60 | – | 4.55 | 4.62 | 4.65 | 5.03 | 4.53 | pIC50 (RPMI-8226): 4.74 |
| O=C1/C(=C/c2ccccc2)CN(C(=O)CCSCCS(=O)(=O)O)C/C1=C\c1ccccc1 | 3.84 | 3.90 | 3.63 | Non-toxic | – | – | – | – | – | – | – | – | – | – | – | – | – | – | – | – | Activity (Mus musculus [2]): Toxic |
| O=C1/C(=C/c2ccc([N+](=O)[O-])cc2)CN(C(=O)CCSCCS(=O)(=O)O)C/C1=C\c1ccc([N+](=O)[O-])cc1 | 5.16 | 5.13 | 4.94 | Non-toxic | – | – | – | – | Non-toxic | – | – | – | – | – | – | – | – | – | – | – | – |
| O=c1[nH]cc(F)c(=O)[nH]1 [FLUOROURACIL] | – | – | – | – | – | < 4.00 | – | 5.62 | – | – | 5.08 | 5.01 | – | 4.99 | – | 5.07 | 5.38 | 4.87 | 4.48 | < 4.00 | – |
| O=C1/C(=C/c2ccccc2)CN(C(=O)CCSCCO)C/C1=C\c1ccccc1 | 6.18 | 6.24 | 5.42 | – | 1600 | – | 4.9 | – | – | 17000 | – | – | 11.3 | – | 9.2 | – | – | – | – | – | CC50 (HL-60 [13]): 1700 nM; CC50 at 48 h [14]: 14000 nM; CC50 (HSC-4 [15]): 1300 nM; Ratio (HSC-3 [16]): 5.3; CC50 at 48 h [17]: 13000 nM; Ratio (HL-60 [18]): 8.7; CC50 (HSC-3 [19]): 2800 nM; Ratio IC50 (CCRF-CEM [20]): 4.3 |
| O=C1/C(=C/c2ccc([N+](=O)[O-])cc2)CN(C(=O)CCSCCO)C/C1=C\c1ccc([N+](=O)[O-])cc1 | 6.31 | 6.32 | 5.41 | Non-toxic | 340 | 7.00 | 6.7 | 7.22 | Non-toxic | 5400 | 6.77 | 6.68 | 15.5 | 7.00 | 17.3 | 6.96 | 7.22 | 6.55 | 7.40 | 7.15 | Ratio IC50 (L1210 [8]): 96; Activity (HL-60 [22]): Active; Activity (HSC-2 [23]): inactive; CC50 (HL-60 [13]): 440 nM; pIC50 (RPMI-8226): 7.70; CC50 at 48 h [14]: 5800 nM; CC50 (HSC-4 [15]): 380 nM; Ratio (HSC-3 [16]): 8.5; CC50 at 48 h [17]: 6400 nM; Ratio (HL-60 [18]): 13.3; CC50 (HSC-3 [19]): 690 nM; Ratio IC50 (CCRF-CEM [20]): 5.1; Activity (HSC-2 [24]): inactive; Activity (HL-60 [25]): Active |
| O=C1/C(=C/c2ccc(Cl)cc2)CN(C(=O)CCSCCO)C/C1=C\c1ccc(Cl)cc1 | 6.38 | 6.16 | 5.19 | Non-toxic | 470 | 6.49 | 7.6 | 7.00 | Non-toxic | 8300 | 6.72 | 6.59 | 15.8 | 6.59 | 17.1 | 6.77 | 6.34 | 5.96 | 6.68 | 6.77 | Ratio IC50 (L1210 [8]): 43; Activity (HL-60 [22]): Active; Activity (HSC-2 [23]): Active; CC50 (HL-60 [13]): 1000 nM; pIC50 (RPMI-8226): 7.10; CC50 at 48 h [14]: 7200 nM; CC50 (HSC-4 [15]): 510 nM; Ratio (HSC-3 [16]): 8.3; CC50 at 48 h [17]: 8600 nM; Ratio (HL-60 [18]): 8; CC50 (HSC-3 [19]): 970 nM; Ratio IC50 (CCRF-CEM [20]): 3.6; Activity (HSC-2 [24]): Active; Activity (HL-60 [25]): Active |
| COc1ccc(/C=C2\CN(C(=O)CCSCCS)C/C(=C\c3ccc(OC)cc3)C2=O)cc1 | 5.56 | 5.49 | 4.96 | Non-toxic | – | – | – | – | – | – | – | – | – | – | – | – | – | – | – | – | Activity (Mus musculus [2]): Toxic |
